Shown are actives, neighbours in structure and some others; about 4.6% of the full set was active somewhere.
OX1R antag-1: blocks the human orexin 1 receptor; O43613; OX1R-expressing cells, FRET antagonist read-out; inhibition, % at 6.6 µM; hit rate 1.8% among 330,000; in the data active = inhibition mostly above about 38%, no sharp cut-off; inactive = mostly below about 40%;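 note: 0% = agonist challenge alone and 100% = reference antagonist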
Target sequence (O43613 whole entry, looked up): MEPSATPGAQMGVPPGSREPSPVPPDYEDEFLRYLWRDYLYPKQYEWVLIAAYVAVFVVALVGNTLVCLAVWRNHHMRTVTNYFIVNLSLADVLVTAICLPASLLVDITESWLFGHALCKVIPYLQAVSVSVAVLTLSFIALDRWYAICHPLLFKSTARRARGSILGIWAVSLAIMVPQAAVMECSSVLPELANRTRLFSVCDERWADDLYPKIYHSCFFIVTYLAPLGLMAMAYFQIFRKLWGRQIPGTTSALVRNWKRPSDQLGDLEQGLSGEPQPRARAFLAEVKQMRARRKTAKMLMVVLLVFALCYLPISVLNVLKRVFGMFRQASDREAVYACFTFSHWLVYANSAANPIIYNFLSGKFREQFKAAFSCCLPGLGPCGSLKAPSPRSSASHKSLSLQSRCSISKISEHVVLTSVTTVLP
CHO parental Ca: counter-screen: ATP calcium response change in parental CHO cells | inhibition, % at 5.6 µM | AID 463079 | parental CHO-K1, ATP-induced calcium, Fluo-8 fluorescence | hit rate 0.63% among 330,000;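 active = inhibition above that plate's mean sample inhibition plus 3 SD, cut at about 26% in these data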;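 note: 0% = ATP-challenged DMSO wells and 100% = DMSO wells without ATP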
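Assay system – parental CHO cells · Reagent – ATP stimulus · Detection – intracellular calcium via Fluo-8 no-wash fluorescent dye · Evaluation – percent inhibition of ATP-evoked calcium rise, normalized to controls · Controls – ATP wells versus no-ATP DMSO wells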
TAAR1 antag: antagonists of human TAAR1. CHO RD-HGA16 TAAR1, Fluo-8 calcium fluorescence, antagonist. hit rate 1.5% among 360,000. inhibition, % at 3 µM. AID 624466. Q96RJ0;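 active = inhibition above a per-plate cutoff, the mean inhibition of test compounds on that plate plus 3 SD, cut at about 49% in these data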;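 note: 0% = DMSO plus EC80 beta-PEA response and 100% = DMSO alone without agonist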
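Test system – hTAAR1-expressing CHO RD-HGA16 cells, Gα16-coupled · Reagent – β-PEA at EC80 concentration, post-compound challenge · Compound dosing – 3 µM, single point · Timing – 140 s kinetic read after compound, 140 s after agonist · Detection – Fluo-8 intracellular calcium dye fluorescence, real-time kinetic reads · Control set – DMSO and EC80 PEA controls · Repeats – n of 1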
TAAR1 ag: agonists of human TAAR1; Q96RJ0; CHO RD-HGA16 TAAR1, Fluo-8 calcium fluorescence; vehicle wells 0%, saturating PEA agonist 100%; activation, % at 3 µM; hit rate 0.99% among 360,000;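 active = activation above the mean activation of all test compounds in the run plus 3 SD, cut at about 38% in these data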
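Repeats: no replicates (n 1) | Material: CHO-derived RD-HGA16 cells with stable Gα16 and human TAAR1 | Technique: Kinetic Fluo-8 calcium fluorescence | Schedule: 17-24 h seeding, 75 min 37 °C dye, 30 min RT | Evaluation: % activation from peak over basal fluorescence ratio, DMSO-to-PEA scaled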
OX1R antag-2: blocks the human orexin 1 receptor | O43613 | inhibition, % at 5 µM | AID 434989 | CHO/OX1R cells, Fluo-8 calcium fluorescence, orexin A | hit rate 0.43% among 330,000;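 active = inhibition above its plate's threshold, mean inhibition of all tested compounds on the plate plus 3 SD, cut at about 37% in these data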;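 note: 0% = orexin A challenge wells and 100% = SB-334867-A antagonist wells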
GPR7 antagonist: human neuropeptides B/W receptor 1 antagonism; P48145; GPR7-expressing cells, fluorescence antagonist assay; inhibition, % at 4.4 µM; hit rate 1.1% among 290,000; AID 1861; in the data active = inhibition above about 16%, passing the limit was not always enough;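 note: cells stimulated with the agonist NPW; 0% = agonist with vehicle and 100% = vehicle without agonist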
GPR7 antag conf: human GPR7 antagonism, confirmation assay; inhibition, % at 4.4 µM; shares compounds with GPR7 antagonist; AID 1952; GPR7-expressing cells, calcium fluorescence antagonist mode; hit rate 52% among 2,400; in the data active = inhibition above about 24%;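 note: stimulated with the GPR7 agonist NPW; 0% = agonist plus vehicle and 100% = vehicle alone without agonist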
MCHR1 antagonist: antagonizes human MCHR1, a GPR7 antagonist counter-screen; shares compounds with GPR7 antagonist; hit rate 62% among 2,400; MCHR1-expressing cells, fluorescence antagonist assay; inhibition, % at 4.4 µM; in the data active = inhibition above about 22%;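 note: 0% = vehicle with agonist and 100% = vehicle without agonist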
The depositor's hits bear a star; . = not tested or not shown.

SMILES	OX1R antag-1	CHO parental Ca	TAAR1 antag	TAAR1 ag	OX1R antag-2	GPR7 antagonist	GPR7 antag conf	MCHR1 antagonist
CN(C)C1CCN(C(=O)c2cccc(OC3CCN(S(=O)(=O)N(C)C)CC3)c2)C1 (configuration not stated)	.	.	-16.8	-0.3	.	-7.4	.	.
CC(C)C(=O)Nc1ccc(C(=O)NNC(=S)NC(=O)c2cccs2)cc1	13.9	-7.8	6.2	-1.0	-6.5	-9.3	.	.
O=C(CSc1nnnn1-c1cccc2c1CCCC2)NC1CCCC1	24.5	-3.9	18.1	5.2	-10.2	33.7*	19.7	25.9*
CCCCn1c2c(c(=N)c3c1CCC3)CCC2	13.3	-10.0	3.5	16.6	-15.4	8.9	.	.
CN1C(=O)[C@H]2[C@@H](/C=C/c3ccccc3)N3C(=O)CN(Cc4ccc(-c5ccccc5)cc4)C(=O)[C@@]3(Cc3ccccc3)[C@H]2C1=O	13.4	-23.9	2.4	-1.0	-15.0	-6.2	.	.
CC(CCn1cccn1)NC(=O)c1cc(COc2ccc(F)cc2Cl)on1 (configuration not stated)	-3.6	-9.9	9.0	1.9	-26.3	33.8*	-7.2	13.6
CCOc1ccc(C(C)=O)cc1CSC(=N)N	12.4	-9.0	-6.0	11.8	-10.5	-8.9	.	.
CSCC[C@H](NC(=O)c1ccc2ccccc2c1)C(=O)N1CCC2(CC1)NCCc1[nH]cnc12	2.4	-7.3	-16.3	0.1	-12.5	-8.6	.	.
CCOc1ccccc1N=c1oc2cc(O)ccc2cc1C(=O)NCC1CCCO1 (configuration not stated)	4.5	-11.7	29.3	7.1	-2.8	28.7*	18.9	20.2
COc1ccccc1NC(=O)CSc1nnc(-c2ccc(NC(C)=O)cc2)n1C	-2.4	5.8	-10.3	6.3	4.1	-13.5	.	.
CCC(=O)Nc1ccc(NC(=O)CSc2nnnn2C(C)C)cc1	3.1	-10.9	2.5	8.7	-13.4	-0.3	.	.
COc1ccc2c(c1)C(=O)C(=O)N2CC1COc2ccccc2O1 (configuration not stated)	-6.7	-10.6	25.7	-0.7	-5.5	30.7*	20.5	26.7*
O=S(=O)(NCc1cccnc1)c1ccc2c(c1)OCCO2	2.5	-1.2	-2.7	8.6	0.2	22.8*	-18.8	17.5
N=c1c(C(=O)NCCc2ccccc2)cc2c(=O)n3ccccc3nc2n1Cc1ccco1	22.8	-30.2	-11.7	-2.2	-34.2	28.0*	51.8*	49.5*
COc1ccc(N2C(=O)/C(=C3/C=CC=CN3C)SC2=S)cc1	20.9	-4.6	-4.0	6.2	-9.4	23.6*	-8.8	4.6
Cc1nn(C)c(C)c1N1C(=O)c2cccc3c(N)ccc(c23)C1=O	19.0	50.6*	64.0*	124.3*	62.2*	21.6*	26.1*	37.6*
O=C(O)Cn1nnnc1SCC(=O)Nc1ccccc1F	9.6	-2.1	-1.2	-0.5	-4.9	-6.4	.	.
Cc1c(NC(=O)CSc2nncc3ccccc23)c(=O)n(-c2ccccc2)n1C	9.6	-3.3	15.4	2.5	-24.5	-5.9	.	.
Fc1ccc(C(c2nnnn2C2CCCC2)N(Cc2ccco2)CC2CCCO2)cc1 (configuration not stated)	6.2	-13.1	-22.5	8.3	-31.9	31.7*	43.5*	53.2*
O=C(CSc1nc2ccc(NC(=O)c3ccccc3C(=O)O)cc2s1)Nc1ccc(F)c([N+](=O)[O-])c1	23.3	15.4	6.2	10.8	-3.7	25.9*	26.4*	66.0*
O=C(CN1C(=O)COc2ccccc21)N1CCOCC1	9.5	-12.5	-5.4	2.7	1.4	32.0*	-2.8	-1.0
O=[N+]([O-])c1ccc(N2CCN(C(=S)NCc3ccc(Cl)cc3)CC2)cc1	31.8	84.4*	36.0	6.3	51.2*	50.8*	80.9*	87.1*
O=C(Cn1cc(COc2c(Br)cc(F)cc2Br)nn1)c1ccc(O)cc1	.	.	21.7	2.0	.	.	.	.

Compound activity (PubChem BioAssay)
